Bioassay records deposited in PubChem by several laboratories.
Most compounds without a hit are left out; they make up all but 6.8% or so of the library.
core dimer inh: blocks dimerization of HCV core protein; TR-FRET GST/Flag-core106 dimerization, 1536-well; inhibition, % at 5 µM; hit rate 0.33% among 300,000;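 active means inhibition above the mean of all tested compounds plus 3 SD, set per screening campaign, cut at about 45% in these data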
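Material: GST/Flag-tagged HCV core106 proteins. Incubation: 4 h, 22.5 °C incubation. Read-out basis: inhibition (%) from 671 over 617 nm ratio. Measured by: TR-FRET, excitation 340 nm, emission 617 and 671 nm.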
ALR H2O2 inh: human ALR oxidase inhibition via reduced H2O2. P55789. purified ALR, DTT oxidation, H2O2 HRP-luminol luminescence. hit rate 3.8% among 290,000. inhibition, % (test concentration not listed). AID 485317;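 active means mean replicate inhibition above about 79%, with every replicate also reaching it, limit read from the data; inconclusive means only one of the two criteria met; inactive means mean below limit and not every replicate reaching it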
Target sequence (P55789 whole entry, looked up): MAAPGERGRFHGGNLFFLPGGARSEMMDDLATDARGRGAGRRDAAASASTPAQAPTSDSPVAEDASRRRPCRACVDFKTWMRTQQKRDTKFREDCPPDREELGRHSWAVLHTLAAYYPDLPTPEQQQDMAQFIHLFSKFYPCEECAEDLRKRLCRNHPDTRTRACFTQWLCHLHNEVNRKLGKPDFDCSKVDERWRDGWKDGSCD
PHOSPHO1 block: PHOSPHO1 (human) inhibition. Q8TCT1. recombinant PHOSPHO1, absorbance phosphatase assay. inhibition, % at 13.3 µM. hit rate 1.1% among 290,000; in the data active means inhibition above about 60%
Target sequence (Q8TCT1 whole entry, looked up): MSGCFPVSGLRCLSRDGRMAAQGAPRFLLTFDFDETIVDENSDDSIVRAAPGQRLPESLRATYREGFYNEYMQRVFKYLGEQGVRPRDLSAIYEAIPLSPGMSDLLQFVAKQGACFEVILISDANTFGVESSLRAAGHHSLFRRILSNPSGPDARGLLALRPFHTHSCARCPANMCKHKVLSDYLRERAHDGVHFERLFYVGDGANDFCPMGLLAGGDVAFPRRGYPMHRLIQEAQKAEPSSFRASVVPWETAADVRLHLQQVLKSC
AI-2 QS modul: Vibrio harveyi AI-2 quorum sensing modulation. Vibrio harveyi JMH597 AI-2 luminescence/OD600 ratio, 9 h; hits give low values; strain lacks LuxN and CqsS sensors; 0 = neutral-control median. activity change, % at 7.5 µM. hit rate 0.4% among 300,000. AID 2094; in the data active means activity change below about -75%, passing the limit was not always enough; inconclusive means no clear call, values can overlap the other calls;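 further: luminescence divided by OD600 gain over 9 h not by final OD600 alone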
HSF1 activator: increases HSF-1 driven luciferase reporter signal. NIH3T3-HGL HSF-1 luciferase reporter, MG132, 8 h; 100% = twice DMSO control signal. activation, % at 9 µM. hit rate 1.7% among 300,000. AID 504408;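 active means mean replicate activation of at least 50% with a set share of replicates each reaching 50%; inconclusive means only one of those two conditions met; inactive means mean below 50% and too few replicates reaching it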
HSF1 inhib: HSF1 inhibition. NIH3T3-HGL HSE-luciferase, MG132-induced, luminescence 8 h; hits give low values. activity change, negative = inhibition, % at 7.5 µM (by protocol). hit rate 0.77% among 300,000;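 active means more than half of replicate wells show activity change below -50%, luminescence cut by over half; inconclusive means some wells, but at most half, below -50%; inactive means no replicate well below -50%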;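 further: luciferase reports HSF-1 transcriptional activity via heat shock element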
Numbers stand for hits; n = inactive; u = inconclusive; x = no result shown.

SMILES	core dimer inh	ALR H2O2 inh	PHOSPHO1 block	AI-2 QS modul	HSF1 activator	HSF1 inhib
COc1ccc(-n2c(SCC(=O)Nc3ccccc3C)nc(O)c(Cc3ccccc3)c2=O)cc1	n	88	n	n	n	n
Cc1ccc(C)c2[nH]c(=O)c(C(c3nnnn3C3CCCC3)N3CCOCC3)cc12 (stereo not drawn)	n	n	n	n	n	n
Cc1ccccc1OCC(=O)OCC(=O)NCc1cccs1	n	x	n	n	n	n
O=C(CCCc1c[nH]c2ccccc12)N1CCN(c2ccc(N3CCOCC3)nn2)CC1	n	90	n	n	n	n
Cn1c(N/N=C/c2c[nH]c3ccccc23)nc2ccccc21	n	98.1	n	n	61.2	n
Cc1ccc(NC(=O)COC(=O)Cn2cnc3ccccc32)cc1S(=O)(=O)N(C)C	n	n	n	n	n	-83
CCN(CCCNC(=O)c1c(C)cc(=O)oc1C)c1ccccc1	n	99	n	x	n	n
COc1ccc(/C=C2\N=C(c3ccccc3)N(c3ccc(C(=O)O)cc3)C2=O)cc1OC	n	n	n	n	n	n
CCOc1ccc(OCCOC(=O)CNC(=O)c2ccc(Cl)cc2Cl)cc1	n	n	x	n	n	n
NC(=O)c1ccccc1OCC(=O)Nc1ccc(Cl)c(Cl)c1	n	x	n	n	91	n
COc1ccc2c(COC(=O)CNS(=O)(=O)c3ccc(C)c(C)c3)cc(=O)oc2c1	x	n	x	x	x	x
CCOC(=O)c1c(N)sc(C(=O)N2CCCCCC2)c1C	n	82.9	n	n	n	n
O=C(COC(=O)c1cccc(S(=O)(=O)N2CCc3ccccc32)c1)Nc1ccc(Cl)cn1	n	n	n	n	n	n
CCn1c(C)nc2cc(C(=O)NNC(=S)NC(=O)c3ccccc3)ccc21	n	n	n	n	n	-53
CCc1ccc(-n2c(Cc3ccccc3)n[nH]c2=S)cc1	n	n	n	n	n	n
COc1ccc(C2CC(=O)C=C(NCc3ccccc3)C2)cc1 (stereo not drawn)	n	n	n	n	n	n
NC(=O)Cc1ccc(C(=O)c2ccc(Cl)cc2)s1	n	n	n	n	n	-64
Cc1cc(N/N=C/c2ccc(O)cc2)c2cccc(C)c2n1	n	100	n	n	n	n
CCC1=C(OC(=O)N(CC)CC)N2C(=O)OC(=NCCc3c[nH]c4ccccc34)[C@]2(Cc2ccccc2)[C@H]2C1=CC[C@H]1C(=O)N(CC)C(=O)[C@H]12	n	n	n	n	n	n
Cc1ccc(-n2nc(C)c(=O)c(-c3ccccc3)c2NC(=O)C(C)C)cc1	n	n	n	n	n	n
CCc1ccccc1NNC(=O)c1snnc1C	n	n	n	n	n	n
COc1c(OC)c(O)c2c(=O)cc(-c3c(O)cccc3O)oc2c1OC	n	97	n	n	n	n
O=C(C#Cc1ccccc1)c1ccco1	n	n	n	-94	n	-96
O=C(O)c1ccc(N/N=C/c2c[nH]c3ccccc23)cc1	n	98.4	x	n	n	-77.7
CC(C)OCCCn1c(=S)[nH]c2cc3c(cc2c1=O)OCO3	n	n	88.3	n	n	n
SMILES	core dimer inh	ALR H2O2 inh	PHOSPHO1 block	AI-2 QS modul	HSF1 activator	HSF1 inhib
O=[N+]([O-])c1ccc(CN2CCN(c3ccc4ccccc4n3)CC2)cc1	n	n	n	n	n	n
O=C(Nc1ccc(Nc2ccncc2)cc1)c1ccc(Nc2ccnc3ccc([N+](=O)[O-])cc23)cc1[N+](=O)[O-]	62.3	n	n	n	n	n
CCCC(=O)NCC(c1cccs1)S(=O)(=O)c1ccc(C)cc1 (stereo not drawn)	n	n	n	n	n	n
CCS(=O)(=O)c1ccc2oc(=O)c(/C=C(\O)c3ccc(Cl)cc3)nc2c1	n	n	n	n	n	n
COc1ccccc1/C=C/C(=O)NCc1cccnc1	n	n	n	n	n	n
COc1c(O)ccc(/C=C(\C#N)c2nc3ccccc3[nH]2)c1[N+](=O)[O-]	n	87.2	n	n	n	n
Oc1ccc(/C=N/n2c(-c3ccccc3)n[nH]c2=S)cc1	n	n	n	n	n	n
O=c1[nH]c(CSc2nnc(-c3ccncc3)n2Cc2ccco2)nc2ccccc12	n	n	n	n	n	n
COc1ccc(-n2c(SCC(=O)Nc3ccc(Cl)cc3)nc(O)c(Cc3ccccc3)c2=O)cc1	n	n	x	n	n	n
C=CCNc1nc(N)c([N+](=O)[O-])c(Nc2ccccc2OC)n1	n	n	n	n	n	n
O=C(Nc1ccc(Cl)c(Cl)c1)c1ccc(Cn2cc(Cl)cn2)cc1	x	x	n	n	72.2	n
